Measurements published in publication PMC5307915 (Pharmacognosy Magazine, 2017).

Key:
purified human IDO [1] = target: T1, purified human IDO (Homo sapiens, UniProt P14902); experiment: Determination of inhibition pattern of IDO inhibitors; assay type: biochemical
Procedure, shortened: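 Same kynurenine assay with purified human IDO (37°C, 1 h, Ehrlich's reagent, A480), run at five L-tryptophan concentrations crossed with four inhibitor concentrations, including zero. Mode of inhibition was taken from Lineweaver-Burk plots. Ki was calculated from the y-intercept, (1 + [I]/Ki)/Vmax. Independent measurements, at least triplicate.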

purified human IDO [2] = target: T1, purified human IDO; experiment: IDO assay; assay type: biochemical; conditions: for inhibition at 100 µM: read-out: IDO inhibition at 100 μM (%)
Procedure, shortened: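 Test compound, serially diluted in DMSO, mixed with 1 μg purified human IDO in 50 mM potassium phosphate, pH 6.5. Ascorbic acid, methylene blue, catalase and 200 μM L-tryptophan added; 1 h at 37°C. Stopped with 30% TCA, 15 min at 65°C, then centrifuged. Supernatant mixed 1:1 with Ehrlich's reagent at RT; kynurenine read at 480 nm. Screened at 100 μM; IC50 from lower concentrations; menadione as positive control; at least triplicate.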

T1 sequence (P14902 whole entry): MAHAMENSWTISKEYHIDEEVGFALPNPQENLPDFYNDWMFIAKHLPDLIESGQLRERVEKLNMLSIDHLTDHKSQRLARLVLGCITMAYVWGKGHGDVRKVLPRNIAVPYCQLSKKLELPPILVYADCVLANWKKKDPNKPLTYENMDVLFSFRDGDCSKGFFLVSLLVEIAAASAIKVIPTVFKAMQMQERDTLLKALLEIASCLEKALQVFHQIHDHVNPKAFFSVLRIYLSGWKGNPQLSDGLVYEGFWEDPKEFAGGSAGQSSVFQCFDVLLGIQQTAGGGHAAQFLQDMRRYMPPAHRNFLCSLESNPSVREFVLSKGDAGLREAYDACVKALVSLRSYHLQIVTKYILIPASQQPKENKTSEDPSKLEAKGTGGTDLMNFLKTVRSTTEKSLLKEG

Structure (SMILES) | Ki (purified human IDO [1]) [µM] | IC50 (purified human IDO [2]) [µM] | inhibition at 100 µM (purified human IDO [2]) [%]
O=C1c2cccc(O)c2C(=O)c2c(O)cc(CO)cc21 [Compound 1, aloe emodin] | 85.3 | 46.5 ± 1.51 | 67.4 ± 2.53
Cc1cc(=O)c2c(CO)cc(O)cc2o1 [Compound 10, 7-hydroxy-5-(hydroxymethyl)-2-methylchromone] | – | – | 5.86 ± 3.08
Cc1cc(O)cc(O)c1 [Compound 11, 5-methylresorcinol] | – | – | 10.2 ± 1.75
CC1=CC(=O)c2ccccc2C1=O [Menadione, reference compound] | – | 3.71 ± 1.26 | –
